# Measurements published in ChEMBL document CHEMBL4145650, “Napabucasin and Related Heterocycle-Fused Naphthoquinones as STAT3 Inhibitors with Antiproliferative Activity against Cancer Cells” (J Nat Prod, 2018).
# The source made the active and inactive calls. No cut-off for these calls is given here.
# Columns and labels:
# [1] = test system: MDA-MB-231; experiment: Antiproliferative activity against human MDA-MB-231 cells measured after 48 hrs by MTT assay; assay type: functional, cell-based; details: MDA-MB-231, 48 h
# How it was run: (§1)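 Cells kept in 10% FBS medium with penicillin/streptomycin/L-glutamine at 37 °C, 5% CO2 (MDA-MB-231 in DMEM, K562 in RPMI 1640). Viability read by MTT reduction to formazan after 48 h of exposure. IC50 obtained by nonlinear regression against vehicle control, given as mean ±SD of three independent experiments (n = 2 where footnoted).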
# [2] = test system: K562; experiment: Antiproliferative activity against human K562 cells measured after 48 hrs by MTT assay; assay type: functional, cell-based; details: K562, 48 h; how it was run: as §1
# [3] = test system: MDA-MB-231; experiment: Induction of apoptosis in human MDA-MB-231 cells assessed as viable cells at 10 umol/L measured after 2 hrs by annexin-V-FITC/7-AAD staining based flow cytometric analysis (reference value: 97 to 98%); assay type: functional; details: MDA-MB-231, 2 h, read-out: Activity
# [4] = test system: MDA-MB-231; experiment: Induction of apoptosis in human MDA-MB-231 cells assessed as viable cells at 10 umol/L measured after 4 hrs by annexin-V-FITC/7-AAD staining based flow cytometric analysis (reference value: 97 to 98%); assay type: functional; details: MDA-MB-231, 4 h, read-out: Activity
# [5] = test system: MDA-MB-231; experiment: Induction of apoptosis in human MDA-MB-231 cells assessed as viable cells at 10 umol/L measured after 6 hrs by annexin-V-FITC/7-AAD staining based flow cytometric analysis (reference value: 97 to 98%); assay type: functional; details: MDA-MB-231, 6 h, read-out: Activity
# [6] = test system: MDA-MB-231; experiment: Induction of apoptosis in human MDA-MB-231 cells assessed as viable cells at 10 umol/L measured after 8 hrs by annexin-V-FITC/7-AAD staining based flow cytometric analysis (reference value: 97 to 98%); assay type: functional; details: MDA-MB-231, 8 h, read-out: Activity
# [7] = test system: MDA-MB-231; experiment: Induction of apoptosis in human MDA-MB-231 cells assessed as viable cells at 10 umol/L measured after 24 hrs by annexin-V-FITC/7-AAD staining based flow cytometric analysis (reference value: 97 to 98%); assay type: functional; details: MDA-MB-231, 24 h, read-out: Activity
# [8] = test system: MDA-MB-231; experiment: Induction of apoptosis in human MDA-MB-231 cells assessed as late apoptotic cells at 10 umol/L measured after 8 hrs by annexin-V-FITC/7-AAD staining based flow cytometric analysis relative to control; assay type: functional
# [9] = test system: MDA-MB-231; experiment: Induction of apoptosis in human MDA-MB-231 cells assessed as late apoptotic cells at 10 umol/L measured after 24 hrs by annexin-V-FITC/7-AAD staining based flow cytometric analysis relative to control; assay type: functional
# [10] = test system: MDA-MB-231; experiment: Induction of apoptosis in human MDA-MB-231 cells assessed as late apoptotic cells at 10 umol/L measured after 4 hrs by annexin-V-FITC/7-AAD staining based flow cytometric analysis relative to control; assay type: functional
# [11] = test system: MDA-MB-231; experiment: Induction of apoptosis in human MDA-MB-231 cells assessed as increase in early apoptotic cells at 10 umol/L measured after 4 to 24 hrs by annexin-V-FITC/7-AAD staining based flow cytometric analysis; assay type: functional, cell-based
# [12] = test system: MDA-MB-231; experiment: Cell cycle arrest in human MDA-MB-231 cells assessed as accumulation at sub-G0 phase at 1 uM measured after 24 hrs by propidium iodide staining based flow cytometry (reference value: 3%); assay type: functional
# [13] = test system: MDA-MB-231; experiment: Cell cycle arrest in human MDA-MB-231 cells assessed as accumulation at G1 phase at 1 uM measured after 24 hrs by propidium iodide staining based flow cytometry (reference value: 62%); assay type: functional
# [14] = test system: MDA-MB-231; experiment: Cell cycle arrest in human MDA-MB-231 cells assessed as accumulation at S phase at 1 uM measured after 24 hrs by propidium iodide staining based flow cytometry (reference value: 12%); assay type: functional
# [15] = test system: MDA-MB-231; experiment: Cell cycle arrest in human MDA-MB-231 cells assessed as accumulation at G2 phase at 1 uM measured after 24 hrs by propidium iodide staining based flow cytometry (reference value: 23%); assay type: functional
# [16] = test system: MDA-MB-231; experiment: Cell cycle arrest in human MDA-MB-231 cells assessed as accumulation at sub-G0 phase at 3 uM measured after 24 hrs by propidium iodide staining based flow cytometry (reference value: 3%); assay type: functional
# [17] = test system: MDA-MB-231; experiment: Cell cycle arrest in human MDA-MB-231 cells assessed as accumulation at G1 phase at 3 uM measured after 24 hrs by propidium iodide staining based flow cytometry (reference value: 62%); assay type: functional
# [18] = test system: MDA-MB-231; experiment: Cell cycle arrest in human MDA-MB-231 cells assessed as accumulation at S phase at 3 uM measured after 24 hrs by propidium iodide staining based flow cytometry (reference value: 12%); assay type: functional
# [19] = test system: MDA-MB-231; experiment: Cell cycle arrest in human MDA-MB-231 cells assessed as accumulation at G2 phase at 3 uM measured after 24 hrs by propidium iodide staining based flow cytometry (reference value: 23%); assay type: functional
# [20] = test system: MDA-MB-231; experiment: Cell cycle arrest in human MDA-MB-231 cells assessed as accumulation at sub-G0 phase at 10 uM measured after 24 hrs by propidium iodide staining based flow cytometry (reference value: 3%); assay type: functional
# [21] = test system: MDA-MB-231; experiment: Cell cycle arrest in human MDA-MB-231 cells assessed as accumulation at G1 phase at 10 uM measured after 24 hrs by propidium iodide staining based flow cytometry (reference value: 62%); assay type: functional
# [22] = test system: MDA-MB-231; experiment: Cell cycle arrest in human MDA-MB-231 cells assessed as accumulation at S phase at 10 uM measured after 24 hrs by propidium iodide staining based flow cytometry (reference value: 12%); assay type: functional
# [23] = test system: MDA-MB-231; experiment: Cell cycle arrest in human MDA-MB-231 cells assessed as accumulation at G2 phase at 10 uM measured after 24 hrs by propidium iodide staining based flow cytometry (reference value: 23%); assay type: functional
# [24] = test system: MDA-MB-231; experiment: Cell cycle arrest in human MDA-MB-231 cells assessed as accumulation at sub-G0 phase at 30 uM measured after 24 hrs by propidium iodide staining based flow cytometry (reference value: 3%); assay type: functional
# [25] = test system: MDA-MB-231; experiment: Cell cycle arrest in human MDA-MB-231 cells assessed as accumulation at G1 phase at 30 uM measured after 24 hrs by propidium iodide staining based flow cytometry (reference value: 62%); assay type: functional
# [26] = test system: MDA-MB-231; experiment: Cell cycle arrest in human MDA-MB-231 cells assessed as accumulation at S phase at 30 uM measured after 24 hrs by propidium iodide staining based flow cytometry (reference value: 12%); assay type: functional
# [27] = test system: MDA-MB-231; experiment: Cell cycle arrest in human MDA-MB-231 cells assessed as accumulation at G2 phase at 30 uM measured after 24 hrs by propidium iodide staining based flow cytometry (reference value: 23%); assay type: functional
# [28] = test system: K562; experiment: Induction of superoxide generation in human K562 cells at 5 umol/L measured after 24 hrs in presence of NQO1 inhibitor dicoumarol by DHE staining based flow cytometry; assay type: functional, cell-based
# How it was run: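 Cells were treated with compound at 5 μmol/L or DMSO for 24 h, with or without dicoumarol preincubation (5 μmol/L, 30 min), then stained with DHE for 30 min. 2-OH-DHE fluorescence was read by flow cytometry and expressed relative to vehicle control. At least three independent measurements.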
# [29] = molecular target: T1, Signal transducer and activator of transcription 3 (Homo sapiens, UniProt P40763); experiment: Inhibition of STAT3 phosphorylation at Y705 in human MDA-MB-231 cells after 4 hrs by HTRF assay; assay type: cell-based
# T1 sequence (P40763 whole entry): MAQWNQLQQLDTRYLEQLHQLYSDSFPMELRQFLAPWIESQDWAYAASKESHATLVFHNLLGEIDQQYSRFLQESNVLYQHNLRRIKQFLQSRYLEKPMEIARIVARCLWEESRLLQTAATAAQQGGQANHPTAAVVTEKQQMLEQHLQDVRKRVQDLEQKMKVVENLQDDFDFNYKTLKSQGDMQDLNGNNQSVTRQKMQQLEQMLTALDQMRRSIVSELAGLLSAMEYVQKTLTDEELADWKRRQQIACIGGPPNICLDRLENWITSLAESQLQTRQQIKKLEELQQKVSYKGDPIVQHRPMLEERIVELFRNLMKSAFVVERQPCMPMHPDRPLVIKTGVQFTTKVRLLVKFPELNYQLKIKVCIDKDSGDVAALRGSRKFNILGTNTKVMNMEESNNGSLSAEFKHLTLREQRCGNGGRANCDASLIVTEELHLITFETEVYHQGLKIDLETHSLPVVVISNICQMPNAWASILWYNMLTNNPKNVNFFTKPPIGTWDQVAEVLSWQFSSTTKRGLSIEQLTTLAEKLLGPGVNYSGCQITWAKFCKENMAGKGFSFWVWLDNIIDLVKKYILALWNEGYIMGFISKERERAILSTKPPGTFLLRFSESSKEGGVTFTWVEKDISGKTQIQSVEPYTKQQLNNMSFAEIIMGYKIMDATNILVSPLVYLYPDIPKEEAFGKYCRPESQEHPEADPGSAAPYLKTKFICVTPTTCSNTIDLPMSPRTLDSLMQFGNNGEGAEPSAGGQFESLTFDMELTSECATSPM
# How it was run: (§2)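 MDA-MB-231 cells (10^5/well) were left to adhere overnight, serum-starved for 4 h in DMEM, then treated with 0.1–30 μmol/L compound (0.5% final DMSO) for 4 h at 37 °C. Lysates were incubated 24 h at room temperature with Eu-cryptate/d2 antibody pairs for phospho-STAT3 (Y705) or total STAT3. The 665/620 nm HTRF ratio was taken and phospho/total normalized. EC50 was obtained by nonlinear regression.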
# [30] = test system: MDA-MB-231; experiment: Effect on total STAT3 level in human MDA-MB-231 cells at 0.1 to 30 umol/L after 4 hrs by HTRF assay; assay type: cell-based; details: mda-mb-231, 4 h; how it was run: as §2
# [31] = molecular target: T1, Signal transducer and activator of transcription 3; experiment: Inhibition of STAT3 phosphorylation at Y705 in human MDA-MB-231 cells assessed as reduction in ratio of phosphorylated STAT3 to total STAT3 level after 4 hrs by HTRF assay; assay type: cell-based; how it was run: as §2
# [32] = molecular target: T1, Signal transducer and activator of transcription 3; experiment: Binding affinity to STAT3 in human MDA-MB-231 cells at 100 uM measured after 1 hr by DARTS-Western blot analysis; assay type: cell-based
# How it was run: (§3)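 A nondenaturing lysate of MDA-MB-231 cells (M-PER with protease and phosphatase inhibitors) was incubated with compound at 100 μmol/L or DMSO for 1 h at room temperature in the dark. TNC buffer pH 8.0 was added, then thermolysin (1:3000 of protein) for 30 min at room temperature; undigested controls were kept. Run on SDS-PAGE with 10 μg protein per lane, then Western blot with anti-STAT3.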
# [33] = molecular target: T1, Signal transducer and activator of transcription 3; experiment: Binding affinity to STAT3 in human MDA-MB-231 cells at 100 uM treated for 1 hr followed by thermolysin addition measured after 30 mins by DARTS-Western blot analysis; assay type: cell-based; how it was run: as §3
# [34] = test system: MDA-MB-231; experiment: Induction of apoptosis in human MDA-MB-231 cells assessed as late apoptotic cells at 10 umol/L measured after 4 hrs by annexin-V-FITC/7-AAD staining based flow cytometric analysis relative to control
smiles,measurement,setting,value
CC(=O)c1cc2c(o1)-c1ccccc1C(=O)C2=O,IC50,[1],740 nM
same,IC50,[2],1100 nM
same,viability at 10 µM,[3],93%
same,viability at 10 µM,[4],82%
same,viability at 10 µM,[5],83%
same,viability at 10 µM,[6],67%
same,viability at 10 µM,[7],9%
same,Activity,[8],31%
same,Activity,[9],89%
same,Activity,[10],14%
same,Activity,[11],inactive
same,Activity,[12],3%
same,Activity,[13],60%
same,Activity,[14],14%
same,Activity,[15],23%
same,Activity,[16],5%
same,Activity,[17],59%
same,Activity,[18],13%
same,Activity,[19],23%
same,Activity,[20],inactive
same,Activity,[21],63%
same,Activity,[22],15%
same,Activity,[23],20%
same,Activity,[24],5%
same,Activity,[25],60%
same,Activity,[26],15%
same,Activity,[27],20%
same,Activity,[28],inactive
same,EC50,[29],870 nM
same,Activity,[30],Non-Toxic
same,EC50,[31],800 nM
same,Activity,[32],inactive
same,Activity,[33],Active
same,Activity,[34],14%
